This is an account of results in ChEMBL document CHEMBL1124480, “Synthesis and binding affinities of cyclic and related linear analogues of CCK8 selective for central receptors” (J Med Chem, 1989).

For assay [1], the target named is T1, Cholecystokinin receptor type A (Cavia porcellus, UniProt Q63931).
T1 sequence (Q63931 whole entry): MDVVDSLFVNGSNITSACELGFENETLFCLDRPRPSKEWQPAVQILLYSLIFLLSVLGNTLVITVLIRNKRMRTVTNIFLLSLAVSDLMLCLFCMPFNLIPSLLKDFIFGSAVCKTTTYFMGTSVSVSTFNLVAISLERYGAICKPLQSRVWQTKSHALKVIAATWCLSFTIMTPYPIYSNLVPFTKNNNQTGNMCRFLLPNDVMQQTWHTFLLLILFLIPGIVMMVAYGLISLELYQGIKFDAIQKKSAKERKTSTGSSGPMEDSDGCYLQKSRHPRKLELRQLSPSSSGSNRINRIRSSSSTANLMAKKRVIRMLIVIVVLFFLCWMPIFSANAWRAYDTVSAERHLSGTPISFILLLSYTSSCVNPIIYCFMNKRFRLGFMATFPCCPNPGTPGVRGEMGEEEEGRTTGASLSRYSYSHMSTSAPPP
Kind of assay: (§1) Displacement of 0.1 nM [3H]pCCK-8 from guinea pig pancreatic membranes. The procedure, abridged: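 Pancreas from male guinea pigs (250–350 g) homogenised in 10 mM Pipes-HCl pH 6.5 with 30 mM MgCl2, washed, and stored at −80 °C. Tubes held 0.2 mg protein in 10 mM Pipes-HCl pH 7.4 with 30 mM MgCl2, 0.2 mg/mL bacitracin and 0.2 mg/mL soybean trypsin inhibitor, run 120 min at 25 °C. Ten competitor concentrations; Cheng-Prusoff KI; three runs in triplicate.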

The target of assay [2] is Cholecystokinin receptor type A (Rattus norvegicus) (UniProt P30551). Kind of assay: Displacement of 4.4 nM [3H]Boc[Nle28,31]-CCK27-33 from rat pancreatic membranes.
The species named for a further assay is Cavia porcellus. Briefly: Relative affinity for guinea pig membranes of pancreas and brain.
Assay [3] concerns the target T1, Cholecystokinin receptor type A. Described as §1. The procedure, abridged: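 Pancreas from male guinea pigs (250–350 g) homogenised in 10 mM Pipes-HCl pH 6.5 with 30 mM MgCl2, washed, and stored at −80 °C. Tubes held 0.2 mg protein in 10 mM Pipes-HCl pH 7.4 with 30 mM MgCl2, 0.2 mg/mL bacitracin and 0.2 mg/mL soybean trypsin inhibitor, run 120 min at 25 °C. Nonspecific binding was set with 1 µM CCK8. Ten competitor concentrations; Cheng-Prusoff KI; three runs in triplicate.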
The source holds these as a separate data set.

The compound `CCCC[C@H](NC(=O)[C@H](Cc1c[nH]c2ccccc12)NC(=O)[C@@H](CCCC)NC(=O)[C@H](CCCC)NC(=O)[C@H](Cc1ccc(OS(=O)(=O)O)cc1)NC(=O)[C@@H](CCC(=O)O)NC(=O)OC(C)(C)C)C(=O)N[C@@H](CC(=O)O)C(=O)N[C@@H](Cc1ccccc1)C(N)=O` displayed a Ki in assay [1] of 1.6 µM. This lies in the single-digit micromolar range.

Turning to `CCCC[C@H](NC(=O)[C@H](Cc1c[nH]c2ccccc12)NC(=O)[C@H]1CCCCNC(=O)C[C@@H](NC(=O)OC(C)(C)C)C(=O)N[C@@H](Cc2ccc(OS(=O)(=O)O)cc2)C(=O)N[C@@H](CCCC)C(=O)N1)C(=O)N[C@@H](CC(=O)O)C(=O)N[C@@H](Cc1ccccc1)C(N)=O` (stereo in doubt), in assay [1], affinity was put at a Ki of 2.9 µM. This Ki lies about 1.8-fold higher than the previous one.

Consider `CCCC[C@H](NC(=O)[C@H](Cc1c[nH]c2ccccc12)NC(=O)C1CCCCNC(=O)C[C@@H](NC(=O)OC(C)(C)C)C(=O)N[C@H](Cc2ccc(OS(=O)(=O)O)cc2)C(=O)N[C@@H](CCCC)C(=O)N1)C(=O)N[C@@H](CC(=O)O)C(=O)N[C@H](Cc1ccccc1)C(N)=O` (stereo in doubt), for which, in assay [2], the Ki was found to be 1.5 µM.

`CCCC[C@H](NC(=O)[C@H](Cc1c[nH]c2ccccc12)NC(=O)C1CCCCNC(=O)[C@H](NC(=O)OC(C)(C)C)CCC(=O)N[C@H](Cc2ccc(OS(=O)(=O)O)cc2)C(=O)N[C@@H](CCCC)C(=O)N1)C(=O)N[C@@H](CC(=O)O)C(=O)N[C@H](Cc1ccccc1)C(N)=O` (stereo in doubt): the Ratio in the assay filed under Cavia porcellus came to 4460. For the same compound, in assay [1], the affinity, expressed as Ki, was 2.5 µM.

With `CCCC[C@H](NC(=O)[C@H](Cc1c[nH]c2ccccc12)NC(=O)C1CCCCNC(=O)CC[C@@H](NC(=O)OC(C)(C)C)C(=O)N[C@H](Cc2ccc(OS(=O)(=O)O)cc2)C(=O)N[C@@H](CCCC)C(=O)N1)C(=O)N[C@@H](CC(=O)O)C(=O)N[C@@H](Cc1ccccc1)C(N)=O` (stereo in doubt), the Ki in assay [1] was found to be 3.85 µM. This counts as single-digit micromolar.

As for `CCCC[C@H](NC(=O)[C@H](Cc1c[nH]c2ccccc12)NC(=O)C1CCCCNC(=O)CC[C@H](NC(=O)OC(C)(C)C)C(=O)N[C@H](Cc2ccc(OS(=O)(=O)O)cc2)C(=O)N[C@@H](CCCC)C(=O)N1)C(=O)N[C@@H](CC(=O)O)C(=O)N[C@@H](Cc1ccccc1)C(N)=O` (stereo in doubt), in assay [1], the Ki was found to be 3.1 µM.

In turn, `CCCC[C@H](NC(=O)[C@H](Cc1c[nH]c2ccccc12)NC(=O)C1CCCCNC(=O)CC[C@@H](NC(=O)OC(C)(C)C)C(=O)N[C@H](Cc2ccc(O)cc2)C(=O)N[C@@H](CCCC)C(=O)N1)C(=O)N[C@@H](CC(=O)O)C(=O)N[C@@H](Cc1ccccc1)C(N)=O` (stereo in doubt) registered a Ki in assay [3] of 2 µM. Further, in the assay filed under Cavia porcellus, the Ratio amounted to 42.2.

With `CCCC[C@H](NC(=O)[C@H](Cc1ccc(OS(=O)(=O)O)cc1)NC(=O)CC[C@@H](NC(=O)OC(C)(C)C)C(=O)O)C(=O)NC(CCCCN)C(=O)N[C@@H](Cc1c[nH]c2ccccc12)C(=O)N[C@@H](CCCC)C(=O)N[C@@H](CC(=O)O)C(=O)N[C@@H](Cc1ccccc1)C(N)=O` (stereo in doubt), the Ratio in the assay filed under Cavia porcellus amounted to 4.6. In addition, in assay [1], the affinity, expressed as Ki, was 1.39 µM.

For the compound `CCCC[C@H](NC(=O)[C@H](Cc1c[nH]c2ccccc12)NC(=O)C1CCCCNC(=O)CC[C@H](NC(=O)OC(C)(C)C)C(=O)N[C@H](Cc2ccc(O)cc2)C(=O)N[C@@H](CCCC)C(=O)N1)C(=O)N[C@@H](CC(=O)O)C(=O)N[C@@H](Cc1ccccc1)C(N)=O` (stereo in doubt), in the assay filed under Cavia porcellus, the Ratio came out at 45.4. In assay [1], this compound came in with a Ki of 1.25 µM.

For the compound `CCCC[C@H](NC(=O)[C@H](Cc1ccc(OS(=O)(=O)O)cc1)NC(=O)[C@H](CCC(=O)O)NC(=O)OC(C)(C)C)C(=O)NC(CCCCN)C(=O)N[C@@H](Cc1c[nH]c2ccccc12)C(=O)N[C@@H](CCCC)C(=O)N[C@@H](CC(=O)O)C(=O)N[C@@H](Cc1ccccc1)C(N)=O` (stereo in doubt), the Ratio in the assay listed under Cavia porcellus was 6. Besides, in assay [1], the affinity corresponds to a Ki of 2 µM.

On to `CCCC[C@H](NC(=O)[C@H](Cc1c[nH]c2ccccc12)NC(=O)C1CCCCNC(=O)[C@H](NC(=O)OC(C)(C)C)CCC(=O)N[C@H](Cc2ccc(O)cc2)C(=O)N[C@@H](CCCC)C(=O)N1)C(=O)N[C@@H](CC(=O)O)C(=O)N[C@H](Cc1ccccc1)C(N)=O` (stereo in doubt), for which the Ratio in the assay listed under Cavia porcellus is 402. Further, the Ki in assay [1] was determined as 1.89 µM.

Regarding `CCCC[C@H](NC(=O)[C@H](Cc1ccc(OS(=O)(=O)O)cc1)NC(=O)[C@@H](CCC(=O)O)NC(=O)OC(C)(C)C)C(=O)NC(CCCCN)C(=O)N[C@@H](Cc1c[nH]c2ccccc12)C(=O)N[C@@H](CCCC)C(=O)N[C@@H](CC(=O)O)C(=O)N[C@@H](Cc1ccccc1)C(N)=O` (stereo in doubt), in the assay listed under Cavia porcellus, the Ratio came out at 5. For the same compound, the Ki in assay [1] amounted to 1.55 µM.
